Activity calls are given as the source filed them. The calls are words filed in the database; no cut-off is given here.
Tests used:
Progesterone receptor = target: T1, Progesterone receptor (Homo sapiens, UniProt P06401); assay: Binding affinity to progesterone receptor by PRB assay
T1 sequence (P06401 whole entry): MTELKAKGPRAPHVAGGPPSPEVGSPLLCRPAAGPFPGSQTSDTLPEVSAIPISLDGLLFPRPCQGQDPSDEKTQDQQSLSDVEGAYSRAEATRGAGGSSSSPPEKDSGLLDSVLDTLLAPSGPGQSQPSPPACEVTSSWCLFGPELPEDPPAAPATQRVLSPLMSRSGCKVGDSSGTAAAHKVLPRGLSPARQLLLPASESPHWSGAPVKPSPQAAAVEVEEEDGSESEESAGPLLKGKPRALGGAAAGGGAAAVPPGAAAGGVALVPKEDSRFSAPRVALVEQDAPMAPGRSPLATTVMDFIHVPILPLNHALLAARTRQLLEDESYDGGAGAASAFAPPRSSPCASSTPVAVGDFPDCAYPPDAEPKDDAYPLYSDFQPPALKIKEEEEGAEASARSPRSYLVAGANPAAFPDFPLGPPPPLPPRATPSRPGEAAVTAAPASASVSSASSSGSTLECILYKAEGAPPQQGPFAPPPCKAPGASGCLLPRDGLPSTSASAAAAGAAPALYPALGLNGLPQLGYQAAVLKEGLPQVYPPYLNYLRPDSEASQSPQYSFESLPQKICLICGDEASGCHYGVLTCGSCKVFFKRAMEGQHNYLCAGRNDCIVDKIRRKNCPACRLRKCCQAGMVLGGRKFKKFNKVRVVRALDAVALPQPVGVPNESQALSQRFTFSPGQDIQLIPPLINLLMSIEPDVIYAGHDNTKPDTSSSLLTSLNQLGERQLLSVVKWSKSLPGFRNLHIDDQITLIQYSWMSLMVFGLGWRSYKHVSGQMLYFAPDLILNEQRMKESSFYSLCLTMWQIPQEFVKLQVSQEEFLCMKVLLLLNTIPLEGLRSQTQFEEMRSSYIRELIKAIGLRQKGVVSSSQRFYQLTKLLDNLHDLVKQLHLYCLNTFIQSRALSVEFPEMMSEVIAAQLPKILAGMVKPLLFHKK

Syrian golden hamster [1] = assay: Inhibition of cholesterol ester in Syrian golden hamster ear model for sebum at 1% administered topically BID 5 days a week for 2 weeks measured 18 to 24 hrs after the final dose; type: functional, Mesocricetus auratus
Androgen receptor [2] = target: T2, Androgen receptor (Homo sapiens, UniProt P10275); assay: Displacement of [3H]DHT from human AR expressed in baculovirus Sf9 cells system by scintillation counting
T2 sequence (P10275 whole entry): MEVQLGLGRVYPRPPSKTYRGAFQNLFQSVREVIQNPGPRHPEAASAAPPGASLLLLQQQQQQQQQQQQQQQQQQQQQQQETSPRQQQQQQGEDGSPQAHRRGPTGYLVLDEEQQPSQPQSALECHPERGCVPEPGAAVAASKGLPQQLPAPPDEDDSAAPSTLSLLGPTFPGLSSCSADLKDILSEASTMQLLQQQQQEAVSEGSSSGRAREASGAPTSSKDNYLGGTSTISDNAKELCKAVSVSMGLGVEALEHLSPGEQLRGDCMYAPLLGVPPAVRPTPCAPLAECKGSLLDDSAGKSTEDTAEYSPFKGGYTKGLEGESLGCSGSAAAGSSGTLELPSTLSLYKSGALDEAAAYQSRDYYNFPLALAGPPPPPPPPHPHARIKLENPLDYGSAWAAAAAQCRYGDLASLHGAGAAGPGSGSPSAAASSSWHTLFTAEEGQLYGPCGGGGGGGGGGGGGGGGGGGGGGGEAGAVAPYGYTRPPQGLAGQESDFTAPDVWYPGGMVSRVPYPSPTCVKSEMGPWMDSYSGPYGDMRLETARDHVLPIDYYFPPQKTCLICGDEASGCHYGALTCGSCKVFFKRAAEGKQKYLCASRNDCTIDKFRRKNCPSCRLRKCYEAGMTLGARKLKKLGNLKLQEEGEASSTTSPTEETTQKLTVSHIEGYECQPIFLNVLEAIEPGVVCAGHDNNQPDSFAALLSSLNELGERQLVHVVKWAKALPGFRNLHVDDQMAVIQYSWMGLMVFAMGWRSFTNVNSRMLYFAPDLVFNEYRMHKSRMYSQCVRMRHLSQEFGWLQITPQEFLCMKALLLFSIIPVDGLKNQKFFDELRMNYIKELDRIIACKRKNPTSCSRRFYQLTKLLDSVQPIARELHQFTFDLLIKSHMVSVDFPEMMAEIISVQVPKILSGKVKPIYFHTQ

Syrian golden hamster [3] = assay: Inhibition of wax ester in Syrian golden hamster ear model for sebum at 1% administered topically BID 5 days a week for 2 weeks measured 18 to 24 hrs after the final dose; type: functional, Mesocricetus auratus
[4] = Artificial human sebum-water partition coefficient, log K of the compound; type: physicochemical
How it was run: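 About 5 mg artificial human sebum, spiked with drug at 1 mg/250 μL sebum, was equilibrated with 1 mL saturated aqueous solution at 37 C for 15 h. Drug concentration in the aqueous phase was then analysed, and the sebum–water partition coefficient was derived from it.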

Androgen receptor [5] = target: T2, Androgen receptor; assay: Antagonist activity at androgen receptor in human MDA-MB-453 cells coexpressing MMTV-ARE reporter gene assessed as inhibition of DHT-induced response; type: functional, cell-based
[6] = Octanol-buffer partition coefficient, log D at pH 7.4; type: physicochemical; conditions: read-out: LogD7.4
Sus scrofa [7] = assay: Toxicity in minipig assessed as dermal toleration at 25% administered topically BID for 7 days; type: organism-based; conditions: pig, in vivo, topical_or_ocular, 168 h
[8] = Clearance in human; type: ADME, organism-based; conditions: in vivo
Mus musculus [9] = assay: Toxicity in BALB/c mouse assessed as skin sensitization at 25% administered for 4 days; type: organism-based; conditions: in vivo, 96 h
Syrian golden hamster [10] = assay: Reduction in wax ester-associated sebaceous gland size decrease in Syrian golden hamster ear model for sebum administered topically BID 5 days a week for 2 weeks measured 18 to 24 hrs after the final dose; type: functional, organism-based; conditions: Mesocricetus auratus
How it was run: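 Hamsters were dosed on the ear twice daily for 2 weeks. Sebaceous gland size was quantified by fatty acid synthase immunohistochemical staining and correlated with wax ester reduction by correlation coefficient.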

[11] = Intrinsic clearance in human liver microsomes after 1 hr by LC/MS/MS method; type: ADME, Microsome
Estrogen receptor = target: T3, Estrogen receptor (Homo sapiens, UniProt P03372); assay: Binding affinity to estrogen receptor
T3 sequence (P03372 whole entry): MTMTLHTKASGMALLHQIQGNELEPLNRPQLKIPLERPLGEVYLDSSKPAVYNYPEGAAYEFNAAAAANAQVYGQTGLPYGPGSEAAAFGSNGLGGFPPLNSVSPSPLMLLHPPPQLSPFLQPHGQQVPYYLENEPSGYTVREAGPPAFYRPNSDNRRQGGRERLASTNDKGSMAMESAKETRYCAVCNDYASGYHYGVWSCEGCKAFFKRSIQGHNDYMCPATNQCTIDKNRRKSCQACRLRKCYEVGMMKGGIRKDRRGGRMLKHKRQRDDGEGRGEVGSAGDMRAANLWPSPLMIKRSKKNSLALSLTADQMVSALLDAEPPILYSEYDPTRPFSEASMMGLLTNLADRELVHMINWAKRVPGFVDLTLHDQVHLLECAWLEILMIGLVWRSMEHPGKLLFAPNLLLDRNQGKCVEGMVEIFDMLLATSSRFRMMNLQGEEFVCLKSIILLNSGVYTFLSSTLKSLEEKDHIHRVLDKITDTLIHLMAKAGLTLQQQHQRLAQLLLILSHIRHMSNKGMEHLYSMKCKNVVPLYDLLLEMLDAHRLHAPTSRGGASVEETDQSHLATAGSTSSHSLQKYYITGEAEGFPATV

[12] = Binding affinity to thyroid hormone receptor
Rattus norvegicus [13] = assay: Liver blood flow in rat at 1 mg/kg, iv; type: ADME, organism-based; design: dose 1 mg/kg, route intravenous; conditions: in vivo
[14] = Elimination half life in Syrian golden hamster sebaceous gland at 0.2% administered topically after 8 hrs; type: ADME, tissue-based, Mesocricetus auratus; conditions: topical or ocular, read-out: beta t1/2 (converted)
Sus scrofa [15] = assay: Toxicity in minipig assessed as systemic antiandrogenic effect at 25% administered topically BID for 7 days; type: organism-based; conditions: pig, in vivo, topical_or_ocular, 168 h
Mus musculus [16] = assay: Toxicity in BALB/c mouse assessed as lymph node contact hypersensitivity at 25% administered for 4 days; type: organism-based; conditions: in vivo, 96 h
Glucocorticoid receptor = target: T4, Glucocorticoid receptor (Homo sapiens, UniProt P04150); assay: Binding affinity to glucocorticoid receptor
T4 sequence (P04150 whole entry): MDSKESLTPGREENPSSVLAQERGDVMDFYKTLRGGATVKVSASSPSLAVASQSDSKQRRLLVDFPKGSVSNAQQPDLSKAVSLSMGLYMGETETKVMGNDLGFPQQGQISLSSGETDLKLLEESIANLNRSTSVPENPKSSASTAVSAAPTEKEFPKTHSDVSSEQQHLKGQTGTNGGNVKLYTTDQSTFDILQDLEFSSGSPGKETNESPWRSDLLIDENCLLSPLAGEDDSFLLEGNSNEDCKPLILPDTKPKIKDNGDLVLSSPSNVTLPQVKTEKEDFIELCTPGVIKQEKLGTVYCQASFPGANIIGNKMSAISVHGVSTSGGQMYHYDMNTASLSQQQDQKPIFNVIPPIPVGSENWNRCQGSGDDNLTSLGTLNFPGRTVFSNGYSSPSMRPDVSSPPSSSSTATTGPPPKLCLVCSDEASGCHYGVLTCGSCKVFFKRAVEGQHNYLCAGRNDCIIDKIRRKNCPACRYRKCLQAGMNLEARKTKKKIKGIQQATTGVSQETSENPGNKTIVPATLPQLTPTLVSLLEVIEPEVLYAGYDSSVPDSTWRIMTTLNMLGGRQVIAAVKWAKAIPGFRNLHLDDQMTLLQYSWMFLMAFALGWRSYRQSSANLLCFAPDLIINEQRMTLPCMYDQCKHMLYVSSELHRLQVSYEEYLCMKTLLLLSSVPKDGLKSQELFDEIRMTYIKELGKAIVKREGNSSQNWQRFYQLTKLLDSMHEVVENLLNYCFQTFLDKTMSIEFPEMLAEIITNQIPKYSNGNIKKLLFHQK

[17] = Drug level in Syrian golden hamster sebaceous gland at 0.2% administered topically after 8 hrs; type: ADME, tissue-based, Mesocricetus auratus; conditions: topical or ocular, read-out: Drug uptake
Syrian golden hamster [18] = assay: Toxicity in Syrian golden hamster ear model for sebum assessed as cytotoxicity-mediated sebaceous gland size administered topically BID 5 days a week for 2 weeks measured 18 to 24 hrs after the final dose; type: organism-based, Mesocricetus auratus; conditions: in vivo, topical_or_ocular
How it was run: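 After 2 weeks of twice-daily topical application to hamster ears, sebocytes were examined histopathologically for cytotoxic changes alongside the reduction in sebaceous gland size.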

[19] = Clearance in rat at 1 mg/kg, iv; type: ADME, organism-based; design: dose 1 mg/kg, route intravenous; conditions: in vivo
Syrian golden hamster [20] = assay: Inhibition of wax ester in Syrian golden hamster ear model for sebum administered topically BID 5 days a week for 2 weeks measured 18 to 24 hrs after the final dose; type: functional, Mesocricetus auratus
How it was run: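 Golden Syrian hamster ear model with twice-daily topical dosing for 2 weeks in the vehicle chosen for phase 1 studies. Wax ester production was measured across a range of doses, and ED50 was expressed as % dose. Data are mean ± SEM, N = 5.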

[21] = Hamster sebum-water partition coefficient, log K of the compound; type: ADME
Rattus norvegicus [22] = assay: Toxicity in Sprague-Dawley rat assessed as systemic antiandrogenic effect at 0.5 to 300 mg/kg, po administered once-daily for 7 days; type: organism-based; design: dose 0.5-300 mg/kg, route oral; conditions: in vivo, 168 h
Syrian golden hamster [23] = assay: Inhibition of wax ester in Syrian golden hamster ear model for sebum at 1.5% administered topically BID 5 days a week for 2 weeks measured 18 to 24 hrs after the final dose; type: functional, Mesocricetus auratus
Syrian golden hamster [24] = assay: Inhibition of cholesterol ester in Syrian golden hamster ear model for sebum at 1.5% administered topically BID 5 days a week for 2 weeks measured 18 to 24 hrs after the final dose; type: functional, Mesocricetus auratus

| Structure (SMILES) | IC50 (Progesterone receptor) | inhibition (INH) (Syrian golden hamster [1]) | IC50 (Androgen receptor [2]) | inhibition (INH) (Syrian golden hamster [3]) | log K [4] | IC50 (Androgen receptor [5]) | logD [6] | further results |
| --- | --- | --- | --- | --- | --- | --- | --- | --- |
| CC1(C)CN(Cc2ccccc2F)C(=O)[C@@H]1Oc1ccc(C#N)c(C(F)(F)F)c1 | 4820 nM | 42% | 174 nM | 72% | 3.95 | 44 nM | – | – |
| CCCN1CC(C)(C)[C@@H](Oc2ccc(C#N)c(C(F)(F)F)c2)C1=O | – | – | – | – | 2.74 | – | 3.33 | – |
| N#Cc1ccc(O[C@@H]2CCCC[C@H]2C#N)cc1C(F)(F)F | – | – | – | – | 3.03 | – | 3.4 | – |
| CC1(C)CN(Cc2ccccc2)C(=O)[C@@H]1Oc1ccc(C#N)c(C(F)(F)F)c1 | 4400 nM | 61% | 100 nM | 78% | 3.92 | 38 nM | 4.88 | Activity (Sus scrofa [7]): Non-toxic; clearance [8]: 16 mL/min/kg; Activity (Mus musculus [9]): Non-toxic; Activity (Syrian golden hamster [10]): Active; CLint scaled [11]: 121 mL/min/kg; IC50 (Estrogen receptor): > 10000 nM; IC50 [12]: > 10000 nM; LBF (Rattus norvegicus [13]): 80%; half-life [14]: 7 h; Activity (Sus scrofa [15]): Non-toxic; Activity (Mus musculus [16]): Non-toxic; IC50 (Glucocorticoid receptor): > 10000 nM; concentration at 8 h [17]: 156 µM; Activity (Syrian golden hamster [18]): Non-toxic; clearance [19]: 57 mL/min/kg; ED50 (Syrian golden hamster [20]): 0.02 mg/cm2; log K [21]: 3.85; Activity (Rattus norvegicus [22]): Non-toxic |
| C[C@H](O)CC[C@H](C)Oc1ccc(C#N)c(C(F)(F)F)c1 | – | – | – | – | 2.06 | – | 3.73 | – |
| N#Cc1ccc(Oc2ccc(F)cc2F)cc1C(F)(F)F | > 10000 nM | 24% | 488 nM | 31% | 4.06 | 60 nM | – | – |
| CSc1ccc(CN2CC(C)(C)[C@@H](Oc3ccc(C#N)c(C(F)(F)F)c3)C2=O)cc1 | > 10000 nM | – | 316 nM | – | 4.6 | 28 nM | – | inhibition (INH) (Syrian golden hamster [23]): 89%; inhibition (INH) (Syrian golden hamster [24]): 75% |
| N#Cc1ccc(Sc2ccccc2F)cc1C(F)(F)F | 6950 nM | 50% | – | 64% | 4.48 | – | – | – |
